Compound activity as filed in PubChem BioAssay.
A selection: hits, their analogues and other compounds. The true share with any hit is near 1.1%.
Keap1-Nrf2 PPI – inhibitors of human Keap1-Nrf2 protein-protein interaction; Q14145; Keap1 Kelch-Nrf2 peptide fluorescence polarization, 1536-well; inhibition, % at 9.4 µM; actives 0.15% (n = 340,000); in the data active = inhibition above about 12%; inconclusive = no clear call, values can overlap the other calls; inactive = below about 7.3%;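 also: human Keap1 Kelch domain with fluorescein labeled Nrf2 9mer peptide probe; higher means more block of Keap1 binding to Nrf2 peptide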
Target sequence (Q14145 whole entry, looked up, the tested form may be a part): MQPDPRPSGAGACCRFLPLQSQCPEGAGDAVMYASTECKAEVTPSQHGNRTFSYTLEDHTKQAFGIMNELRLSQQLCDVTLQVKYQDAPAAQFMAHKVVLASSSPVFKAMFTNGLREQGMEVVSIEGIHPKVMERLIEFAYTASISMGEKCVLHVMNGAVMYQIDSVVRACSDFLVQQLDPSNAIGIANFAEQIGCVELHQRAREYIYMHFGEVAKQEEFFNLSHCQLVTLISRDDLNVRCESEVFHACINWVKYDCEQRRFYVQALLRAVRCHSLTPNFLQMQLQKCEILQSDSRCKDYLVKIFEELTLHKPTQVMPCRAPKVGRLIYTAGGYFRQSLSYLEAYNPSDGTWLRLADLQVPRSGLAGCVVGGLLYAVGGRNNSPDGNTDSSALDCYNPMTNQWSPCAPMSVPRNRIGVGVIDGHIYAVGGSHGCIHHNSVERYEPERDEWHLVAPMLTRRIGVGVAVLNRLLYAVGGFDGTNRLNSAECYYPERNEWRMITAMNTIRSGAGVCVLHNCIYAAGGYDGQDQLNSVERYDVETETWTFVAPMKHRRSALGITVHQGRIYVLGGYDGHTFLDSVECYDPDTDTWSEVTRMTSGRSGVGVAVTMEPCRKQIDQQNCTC
CAL PDZ FP-1 – blocks peptide binding to human CAL PDZ domain; actives 0.02% (n = 330,000); Q9HD26; inhibition, % at 20 µM; purified CAL PDZ, TMR-peptide fluorescence polarization, 1 h; AID 504414;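 active = highest replicate inhibition of at least 40%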
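Test system: tagged CAL PDZ domain / Buffer or medium: sodium phosphate/NaCl buffer pH 7.4 with TCEP, IgG, Thesit / Reagent: TMR-labelled reporter peptide T*-PRC34 bound in PDZ groove / Compound dosing: single point, 20 µM / Schedule: 1 h incubation at room temperature before polarization reading / Technique: fluorescence polarization (mP) / Benchmarks: unlabelled peptide, DMSO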
CAL PDZ FP-2 – inhibitors of human CAL PDZ peptide binding; purified CAL PDZ, TMR-peptide fluorescence polarization, 1 h; AID 602252; Q9HD26; inhibition, % at 24.9 µM; actives 0.92% (n = 300,000);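 active = mean inhibition of at least 30% with at least half of replicates also reaching 30%; inconclusive = no clear call, values can overlap the other calls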
C-LANA FP – KSHV C-LANA DNA binding inhibition | MBP-C-LANA/FAM-LBS DNA binding, fluorescence polarization | inhibition, % at 9 µM | actives 0.078% (n = 340,000);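 active = highest replicate inhibition at or above 60% at 9 µM, even if other replicates fall short; inactive = all replicates below 60% inhibition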
miR122 inh – miR-122 inhibition in Huh7 cells; Huh7 miR-122 Renilla luciferase sensor, 48 h; neutral wells = 0, positive control = 100; activation (reporter increase), % at 12.5 µM; actives 0.3% (n = 340,000);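 active = mean replicate activation score at least 90 and every replicate individually at or above 90; inconclusive = only one of the two criteria met; inactive = neither criterion met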;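 also: higher luciferase means less miR-122 activity so hits act as miR-122 inhibitors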
Hits are given with their value; - = inactive; ? = inconclusive; . = no result given; [ ] = dose if it differs, or a comment.

SMILES	Keap1-Nrf2 PPI	CAL PDZ FP-1	CAL PDZ FP-2	C-LANA FP	miR122 inh
Cc1ccc(CSc2nc(N)cc(N)n2)cc1	-	.	-	-	-
C/C=C/c1cnc2c(c1)C(=O)N([C@@H](C)CO)C[C@@H](C)[C@@H](CN(C)Cc1cccc(C(=O)O)c1)O2	.	.	.	.	-
CCOc1ccc(NS(=O)(=O)c2ccc(NS(=O)(=O)c3ccccc3)cc2)cc1	-	-	.	-	.
Cc1cc(O)c(C=O)c2c1C(=O)Oc1c(CO)c(O)c3c(c1O2)C(O)OC3=O (configuration not stated)	47.0	-	-	118.4	-
CN1CCN(S(=O)(=O)CC2(C)C3CCC2(C)C(=O)C3Br)CC1 (configuration not stated)	-	-	-	-	-
CS(=O)(=O)Nc1ccc2c(c1)[C@H]1C[C@@H](CC(=O)NCc3ccc(-c4ccccc4)cc3)O[C@H](CO)[C@H]1O2	.	.	.	.	-
Cc1ccc(-c2nc3ccccc3o2)cc1NC(=S)NC(=O)/C=C/c1ccco1	-	-	-	-	-
O=C(CCNS(=O)(=O)c1ccc(Cl)cc1)OCC(=O)N1CCN(C(=O)c2ccco2)CC1	.	-	-	.	.
c1ccc(-c2cnc(CSc3nnc4ccccn34)o2)cc1	-	-	57	-	-
CCCC#Cc1cnc2c(c1)C(=O)N([C@H](C)CO)C[C@H](C)[C@H](CN(C)S(=O)(=O)c1cccc(OC)c1)O2	.	.	.	.	-
O=C(OCC(=O)N1CCN(C(=O)c2ccco2)CC1)c1cncc(Br)c1	-	-	36	-	-
O=C(c1ccncc1)N1C[C@@H]2[C@H](c3ccccc31)[C@H](CO)N2C(=O)c1ccccn1	.	.	.	.	-
Cc1noc(C)c1S(=O)(=O)Nc1ccc2c(c1)CC(=O)N([C@H](C)CO)C[C@@H](C)[C@@H](CN(C)C(=O)Nc1ccc(C(F)(F)F)cc1)O2	.	.	.	.	-
CCSc1nc2nccnc2c(=O)[nH]1	-	-	96.3	-	-
Cc1noc(C)c1NC(=O)Nc1cccc2c1O[C@H](CN(C)Cc1ccccc1)[C@@H](C)CN([C@H](C)CO)C2=O	.	.	.	.	96.5[16.7 µM]
Cc1ccc(OCC(=O)N2CC(C)OC(C)C2)c([N+](=O)[O-])n1 (configuration not stated)	-	-	46	-	.
CCOC(=O)C1(Cc2ccc(OC)cc2)CCN(C(=O)CCc2cnccn2)CC1	-	-	76	-	-
COc1cccc(S(=O)(=O)N(C)C[C@@H]2Oc3cc(C4=CCCCC4)ccc3S(=O)(=O)N([C@H](C)CO)C[C@@H]2C)c1	.	.	.	.	-
O=C(Nc1ccccc1C(=O)Nc1ccccn1)c1ccc([N+](=O)[O-])cc1	-	-	42.8	-	.
CC(C)NC(=O)Nc1ccc2c(c1)C(=O)N([C@@H](C)CO)C[C@H](C)[C@@H](CN(C)C(=O)CCC(F)(F)F)OCCCC[C@H](C)O2	.	.	.	.	-
COc1ccc(C(=O)Nc2ccccc2C(=O)Nc2ccccn2)cc1	-	-	-	-	-
CCN(CC(=O)NCc1cccs1)C(=O)c1cc(=O)[nH]c2ccccc12	-	-	73.9	-	.
Cc1ccc(CN2CCN(/N=C/c3ccc(O)c(O)c3)CC2)cc1	-	-	-	-	-
O=C(NC(=S)Nc1ccc(S(=O)(=O)NC2CCCCC2)cc1)c1cccs1	-	-	-	-	396
Cc1c(NC2=CC(=O)CC(C)(C)C2)c(=O)n(-c2ccccc2)n1C	-	-	31.4	-	-
SMILES	Keap1-Nrf2 PPI	CAL PDZ FP-1	CAL PDZ FP-2	C-LANA FP	miR122 inh
CC(C)(C)C(=O)O/N=C(\N)Cc1ccc(-c2csnn2)cc1	-	-	61	-	-
C[C@@H]1CCCCO[C@@H](CN(C)S(=O)(=O)c2cccs2)[C@@H](C)CN([C@@H](C)CO)C(=O)c2cc(NC(=O)C3CCCCC3)ccc2O1	.	.	.	.	-
COc1cc(CN(C)C(=O)C(=O)c2c[nH]c3ccccc23)ccc1O	-	-	-	-	146.1
CCOC(=O)C1=C(C)NC(C)=C(C(=O)OCC)C1C(=O)OCC(=O)NCc1ccccc1OC	-	-	88	-	-
Cn1c(Cc2cccs2)n[nH]c1=S	-	-	38	-	-
O=C(O)c1ccc(-c2ccccn2)s1	-	-	-	-	.
O=C(N/N=C\c1cccc(Cl)c1)c1ccc(Cn2cc(Br)c([N+](=O)[O-])n2)o1	-	-	86	-	.
O=C(OCCN=C1NS(=O)(=O)c2ccccc21)c1ccccc1	-	-	-	-	215.2
C[C@@H]1CN([C@@H](C)CO)C(=O)c2cccc(NC(=O)Nc3ccccc3)c2O[C@@H]1CN(C)CC1CCCCC1	.	.	.	.	-
